Reference: publication PMC4148159 (Journal of Medicinal Chemistry, 2014)

Experiments:
[1] = test system: Vector control cells (DKO MEF, RH7777, CHO, B103); assay: Fura-2AM Ca2+ mobilization in empty vector control cells; type: cell-based; details: read-out: vector EC50
Outline: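 Cells were loaded with Fura-2AM, and transient Ca2+ mobilization was read as fluorescence on a robotic plate reader. Receptor-expressing lines were CHO (LPA4), DKO MEF (LPA2), RH7777 (LPA1/3) and B103 (LPA5). Vector controls were the same lines transduced with empty vector. […] Values are means of three assays.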

LPA2 = LPA2 (Homo sapiens, UniProt Q9HBW0); assay: Fura-2AM Ca2+ mobilization, agonist mode, LPA2 DKO MEF cells; type: cell-based; details: for LPA2 agonist activity (in words): Ca2+ mobilization, SAR discussion
LPA3 [2] = target: T1, LPA3 (Homo sapiens, UniProt Q9UBY5); assay: Fura-2AM Ca2+ mobilization, agonist mode, LPA3-expressing cells; type: cell-based; details: read-out: LPA3 Emax
T1 sequence (Q9UBY5 1-353): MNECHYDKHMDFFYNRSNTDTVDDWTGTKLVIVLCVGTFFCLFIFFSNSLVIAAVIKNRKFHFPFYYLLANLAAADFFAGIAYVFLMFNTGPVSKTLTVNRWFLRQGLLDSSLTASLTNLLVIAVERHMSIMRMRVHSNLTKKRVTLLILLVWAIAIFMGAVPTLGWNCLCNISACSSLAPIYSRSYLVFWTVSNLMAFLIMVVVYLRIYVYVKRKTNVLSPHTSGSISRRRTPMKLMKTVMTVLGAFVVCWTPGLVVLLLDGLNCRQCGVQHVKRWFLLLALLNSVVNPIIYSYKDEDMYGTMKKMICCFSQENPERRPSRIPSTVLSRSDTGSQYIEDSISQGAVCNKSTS

LPA4 [3] = target: T2, LPA4 (Mus musculus, UniProt Q8BLG2); assay: Fura-2AM Ca2+ mobilization, agonist mode, LPA4 CHO cells; type: cell-based, human; details: read-out: LPA4 Emax
LPA5 [4] = target: T3, LPA5 (Homo sapiens, UniProt Q9H1C0); assay: Fura-2AM Ca2+ mobilization, agonist mode, LPA5 B103 cells; type: cell-based; details: B103, read-out: LPA5 Emax
LPA3 [5] = target: T1, LPA3; assay: Ca2+ mobilization antagonist screen against LPA 18:1, LPA3; type: cell-based
LPA1 = LPA1 (Homo sapiens, UniProt Q92633); assay: Ca2+ mobilization antagonist screen against LPA 18:1, LPA1; type: cell-based; details: coapplied with LPA 18:1
LPA4 [6] = target: T2, LPA4; assay: Ca2+ mobilization antagonist screen against LPA 18:1, LPA4; type: cell-based, human; details: coapplied with LPA 18:1
LPA5 [7] = target: T3, LPA5; assay: Ca2+ mobilization antagonist screen against LPA 18:1, LPA5; type: cell-based; details: coapplied with LPA 18:1
apoptosis = details: cell-based models of apoptosis; cited from earlier work
[8] = test system: radiation-induced apoptosis; details: mice suffering from the acute hematopoietic radiation syndrome; cited from earlier work

Chain of LPA2 (Q9HBW0 whole entry): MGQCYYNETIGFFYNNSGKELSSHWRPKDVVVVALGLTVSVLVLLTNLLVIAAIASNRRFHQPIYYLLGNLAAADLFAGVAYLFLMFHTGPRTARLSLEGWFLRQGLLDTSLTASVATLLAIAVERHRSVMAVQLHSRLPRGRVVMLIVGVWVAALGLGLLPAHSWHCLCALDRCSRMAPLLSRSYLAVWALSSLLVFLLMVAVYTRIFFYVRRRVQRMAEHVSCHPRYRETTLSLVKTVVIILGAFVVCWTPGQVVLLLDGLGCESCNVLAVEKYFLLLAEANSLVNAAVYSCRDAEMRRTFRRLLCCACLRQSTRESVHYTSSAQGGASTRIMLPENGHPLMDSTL
T3 sequence (Q9H1C0 whole entry): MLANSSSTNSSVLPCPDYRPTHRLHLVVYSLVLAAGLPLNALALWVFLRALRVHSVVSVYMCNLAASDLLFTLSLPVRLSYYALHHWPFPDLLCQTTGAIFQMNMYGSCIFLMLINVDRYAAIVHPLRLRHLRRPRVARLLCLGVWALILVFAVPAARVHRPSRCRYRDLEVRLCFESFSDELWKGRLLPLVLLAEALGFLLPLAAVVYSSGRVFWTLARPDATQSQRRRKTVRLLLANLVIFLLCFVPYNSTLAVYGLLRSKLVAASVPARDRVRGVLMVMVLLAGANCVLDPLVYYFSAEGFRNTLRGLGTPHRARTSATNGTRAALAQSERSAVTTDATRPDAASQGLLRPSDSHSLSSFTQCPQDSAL
T2 sequence (Q8BLG2 whole entry): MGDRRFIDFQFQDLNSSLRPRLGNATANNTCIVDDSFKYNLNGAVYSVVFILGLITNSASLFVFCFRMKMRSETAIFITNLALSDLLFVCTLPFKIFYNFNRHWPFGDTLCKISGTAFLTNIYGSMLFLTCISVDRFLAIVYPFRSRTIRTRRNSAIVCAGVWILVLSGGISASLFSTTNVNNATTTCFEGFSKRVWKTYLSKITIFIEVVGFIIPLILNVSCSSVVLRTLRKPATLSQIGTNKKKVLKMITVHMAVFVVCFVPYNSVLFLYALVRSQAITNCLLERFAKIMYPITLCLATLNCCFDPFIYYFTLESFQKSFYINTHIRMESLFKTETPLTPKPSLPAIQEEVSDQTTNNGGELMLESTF
Chain of LPA1 (Q92633 whole entry): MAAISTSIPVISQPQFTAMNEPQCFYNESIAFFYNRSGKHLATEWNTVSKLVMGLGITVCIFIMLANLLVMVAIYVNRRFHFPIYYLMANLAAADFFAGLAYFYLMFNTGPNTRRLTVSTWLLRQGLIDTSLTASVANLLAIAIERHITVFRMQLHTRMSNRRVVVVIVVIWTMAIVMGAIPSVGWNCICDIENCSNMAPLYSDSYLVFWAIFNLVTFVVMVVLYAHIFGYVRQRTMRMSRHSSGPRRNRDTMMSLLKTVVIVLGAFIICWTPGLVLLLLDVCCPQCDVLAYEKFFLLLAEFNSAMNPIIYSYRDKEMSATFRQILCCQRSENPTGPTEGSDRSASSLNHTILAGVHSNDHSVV

Row | SMILES | EC50 [1] [µM] | LPA2 agonist activity (in words) (LPA2) | also measured
1 | O=C(O)c1ccccc1S(=O)(=O)NCCCCCN1C(=O)c2cccc3cccc(c23)C1=O [Compound 6] | > 10 | – | –
2 | O=C(O)c1ccc(Br)cc1S(=O)(=O)NCCCCN1C(=O)c2cccc3cccc(c23)C1=O [Compound 8b] | > 10 | more potent than compound 4 | –
3 | COc1ccc(C(=O)O)c(S(=O)(=O)NCCCCN2C(=O)c3cccc4cccc(c34)C2=O)c1 [Compound 8a] | > 10 | very weak agonist activity | –
4 | O=C(O)c1ccc(S(=O)(=O)NCCCCN2C(=O)c3cccc4cccc(c34)C2=O)cc1 [Compound 11b] | > 10 | abolished the activity at LPA2 | –
5 | O=C(O)c1ccccc1S(=O)(=O)NCCCCN1C(=O)c2ccccc2C1=O [Compound 7a, 2-[4-(1,3-Dioxo-1,3-dihydroisoindol-2-yl)butylsulfamoyl]benzoic acid] | > 10 | – | EC50 (LPA2): > 10 µM
6 | CCCCCCCC/C=C\CCCCCCCC(=O)OC[C@@H](O)COP(=O)(O)O [LPA 18:1, 1-acyl-2-hydroxy-sn-3-glycerophosphate] | > 10 | – | Emax (LPA2; MEF, read-out: LPA2 Emax): 100%; Emax (LPA3 [2]): 100%; Emax (LPA4 [3]): 100%; Emax (LPA5 [4]): 100%
7 | O=C(O)c1ccc(C(=O)O)c(S(=O)(=O)NCCCCN2C(=O)c3cccc4cccc(c34)C2=O)c1 [Compound 10, 2-(N-(4-(1,3-dioxo-1H-benzo[de]isoquinolin-2(3H)-yl)butyl)sulfamoyl)terephthalic acid] | > 10 | considerably less potent than the compound 9 | –
8 | O=C1C(=O)N(CCCCNS(=O)(=O)c2ccccc2C(=O)O)c2ccccc21 [Compound 7b, 2-(N-(4-(2,3-dioxoindolin-1-yl)butyl)sulfamoyl)benzoic acid] | > 10 | – | EC50 (LPA2): > 10 µM
9 | O=C(O)c1ccccc1S(=O)(=O)NCCCN1C(=O)c2cccc3cccc(c23)C1=O [Compound 4, 2-(N-(3-(1,3-dioxo-1H-benzo[de]isoquinolin-2(3H)-yl)propyl)sulfamoyl)benzoic acid] | > 10 | – | EC50 (LPA2): ~2 µM; IC50 (LPA3 [5]): > 10 µM; LPA1 inhibition (antagonist activity) (LPA1): without activating or inhibiting; LPA4 inhibition (antagonist activity) (LPA4 [6]): without activating or inhibiting; LPA5 inhibition (antagonist activity) (LPA5 [7]): without activating or inhibiting
10 | O=C(O)c1cc(Br)ccc1S(=O)(=O)NCCCCN1C(=O)c2cccc3cccc(c23)C1=O [Compound 8c] | > 10 | – | –
11 | O=C(O)c1ccccc1SCCCN1C(=O)c2cccc3cccc(c23)C1=O [GRI-977143] | > 10 | – | antiapoptotic efficacy (apoptosis): showed antiapoptotic efficacy; efficacy against radiation-induced apoptosis [8]: modestly efficacious
12 | O=C(O)c1cc(F)ccc1S(=O)(=O)NCCCCN1C(=O)c2cccc3cccc(c23)C1=O [Compound 11c] | > 10 | – | –
13 | O=C(O)c1ccc2c(c1)S(=O)(=O)N(CCCCN1C(=O)c3cccc4cccc(c34)C1=O)C2=O [Compound 9, 2-(4-(1,3-dioxo-1H-benzo[de]isoquinolin-2(3H)-yl)butyl)-3-oxo-2,3-dihydrobenzo[d]isothiazole-6-carboxylic acid 1,1-dioxide] | > 10 | – | –
14 | O=C(O)c1cccc(S(=O)(=O)NCCCCN2C(=O)c3cccc4cccc(c34)C2=O)c1 [Compound 11a] | > 10 | abolished the activity at LPA2 | –
15 | O=C(O)c1cc(Cl)ccc1S(=O)(=O)NCCCCN1C(=O)c2cccc3cccc(c23)C1=O [Compound 11d, 5-chloro-2-(N-(4-(1,3-dioxo-1H-benzo[de]isoquinolin-2(3H)-yl)butyl)sulfamoyl)benzoic acid] | > 10 | – | –
16 | O=C(O)c1ccccc1S(=O)(=O)NCCCCN1C(=O)c2cccc3cccc(c23)C1=O [Compound 5] | > 10 | – | –
